Assay [1] is described as follows: nonspecific flux increase, KCNQ1-free cells – parental CHO cells, counter-screen for KCNQ1 potentiator project (AID 493006;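 active = duplicate-averaged activation above buffer control mean plus 5 SD of those controls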). The settings on record: parental CHO-K1 cells, FluxOR thallium flux, at 10 µM; hits give high values. The procedure, abridged:
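Test system: parental CHO-K1 cells, FluxOR dye-loaded / Probe or stimulus: potassium plus thallium depolarizing stimulus, 5x stock 12.5 mM K2SO4, Tl2SO4 / Timing: overnight 37 °C plating, 90 min dye, 20 min dark compound / Measured by: kinetic thallium-flux fluorescence / Read-out: max-minus-min fluorescence over baseline, percent of buffer-to-R-L3 span / Benchmarks: buffer and R-L3 controls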
(The purpose of a counterscreen is to sort out artefacts and off-target activity.)

In assay [2] the target is Potassium voltage-gated channel subfamily KQT member 1 (Homo sapiens) (UniProt P51787). The experiment in a line: enhancement of KCNQ1 channel thallium flux – FluxOR thallium flux, CHO cells, duplicates, confirmation (AID 493007;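 active = potentiation averaged over duplicate wells exceeding buffer-only control mean by more than 3 SD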;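 as to outcome: cells depolarized by a potassium plus thallium sulfate stimulus after compound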;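 as to potentiation: 0% = buffer-only wells and 100% = R-L3 activator control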). The settings on record: KCNQ1 cell line, FluxOR thallium flux fluorescence, at 10 µM; hits give high values, % of reference activator effect, buffer zero. The procedure, abridged:
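Assay system: CHO cells carrying KCNQ1 | Controls: Buffer and R-L3 controls | Schedule: FluxOR dye loading 90 min, compound exposure 20 min, room temperature | Read-out: Baseline-normalized fluorescence change, percent of buffer-to-R-L3 range | Replicates: Each compound tested in duplicate | Technique: Kinetic thallium influx fluorescence with FluxOR dye, 10 s baseline, 110 s post-stimulus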

The target in assay [3] is Potassium voltage-gated channel subfamily KQT member 2 (Rattus norvegicus) (UniProt O88943). The experiment in a line: KCNQ2 thallium flux enhancement – KCNQ2-CHO-K1 cells, selectivity assay for KCNQ1 potentiator project (AID 493009).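 Also: assay conditions were tuned for KCNQ1 rather than KCNQ2 modulators; signal is max minus min fluorescence divided by baseline after thallium stimulus.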 The conditions noted are these: FluxOR thallium flux fluorescence, at 10 µM; hits give high values, scaled: buffer 0, activator control 100.
Chain of Potassium voltage-gated channel subfamily KQT member 2 (Rattus norvegicus) (O88943 whole entry, looked up): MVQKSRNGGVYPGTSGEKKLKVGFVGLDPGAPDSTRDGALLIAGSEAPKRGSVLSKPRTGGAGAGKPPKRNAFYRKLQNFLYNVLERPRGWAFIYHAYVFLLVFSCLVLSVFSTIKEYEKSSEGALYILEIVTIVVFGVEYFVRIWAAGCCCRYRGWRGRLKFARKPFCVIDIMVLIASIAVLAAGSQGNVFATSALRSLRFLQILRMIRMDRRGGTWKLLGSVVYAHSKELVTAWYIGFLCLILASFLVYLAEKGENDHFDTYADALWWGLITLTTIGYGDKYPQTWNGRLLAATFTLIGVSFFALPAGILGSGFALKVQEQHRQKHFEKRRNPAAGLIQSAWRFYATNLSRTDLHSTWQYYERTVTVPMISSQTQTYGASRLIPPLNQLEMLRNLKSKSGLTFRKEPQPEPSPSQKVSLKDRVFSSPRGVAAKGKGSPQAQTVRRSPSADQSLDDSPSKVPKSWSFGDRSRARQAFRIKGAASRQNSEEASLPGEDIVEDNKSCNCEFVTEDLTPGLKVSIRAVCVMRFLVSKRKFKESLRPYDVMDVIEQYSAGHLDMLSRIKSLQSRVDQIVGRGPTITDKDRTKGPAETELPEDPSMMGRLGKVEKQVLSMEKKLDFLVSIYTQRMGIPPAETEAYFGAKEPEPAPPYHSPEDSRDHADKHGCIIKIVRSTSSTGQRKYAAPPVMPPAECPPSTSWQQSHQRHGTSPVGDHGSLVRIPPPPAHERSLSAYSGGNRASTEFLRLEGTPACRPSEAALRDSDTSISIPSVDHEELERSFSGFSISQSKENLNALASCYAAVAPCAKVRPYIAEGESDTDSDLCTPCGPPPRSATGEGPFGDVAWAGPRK

Assay [4] addresses Potassium voltage-gated channel subfamily KQT member 1 (Homo sapiens) (UniProt P51787). The experiment in a line: KCNQ1 activators by electrophysiology – IonWorks patch clamp, KCNQ1-CHO cells, orthogonal assay for KCNQ1 potentiator project, confirmation (AID 493184;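 active = current rise at least 3 SD above the untreated control mean in each of two repeat wells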;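 as to current potentiation: percent change of the same well's current before compound addition so 0% = no change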). The conditions noted are these: automated patch clamp current, at 10 µM; hits give high values. The procedure, abridged: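 Material: KCNQ1-expressing CHO cells; doses: 10 µM final, single point; probe or stimulus: voltage step from -90 mV holding to +40 mV, 2,000 ms; signal: automated voltage clamp, amphotericin B perforated patch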

The values that follow come from PubChem BioAssay.

Activity calls are given as the source filed them.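 The calls were made as follows, unless noted: active = mean duplicate potentiation above the buffer control mean plus 5 SD of buffer wells; inactive = the rest.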

Chain of Potassium voltage-gated channel subfamily KQT member 1 (Homo sapiens) (P51787 whole entry, looked up): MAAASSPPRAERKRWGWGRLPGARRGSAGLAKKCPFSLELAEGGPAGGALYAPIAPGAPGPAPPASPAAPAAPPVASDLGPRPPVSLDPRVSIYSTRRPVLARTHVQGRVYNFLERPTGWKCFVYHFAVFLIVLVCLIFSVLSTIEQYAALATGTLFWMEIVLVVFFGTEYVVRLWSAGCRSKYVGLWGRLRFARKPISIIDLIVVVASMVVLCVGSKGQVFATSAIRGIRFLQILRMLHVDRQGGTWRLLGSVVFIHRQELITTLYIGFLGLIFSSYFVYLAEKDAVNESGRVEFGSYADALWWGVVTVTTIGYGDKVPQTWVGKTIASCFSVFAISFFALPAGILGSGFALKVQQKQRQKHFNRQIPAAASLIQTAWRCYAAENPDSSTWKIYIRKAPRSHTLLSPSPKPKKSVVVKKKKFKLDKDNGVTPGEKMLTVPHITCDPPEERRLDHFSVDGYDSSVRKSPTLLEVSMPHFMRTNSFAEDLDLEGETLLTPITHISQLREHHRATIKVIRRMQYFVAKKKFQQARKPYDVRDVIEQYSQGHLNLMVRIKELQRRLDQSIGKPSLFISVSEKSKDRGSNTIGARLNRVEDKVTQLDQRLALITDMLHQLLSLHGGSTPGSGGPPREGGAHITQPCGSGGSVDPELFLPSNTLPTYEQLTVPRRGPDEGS

In the case of `COc1ccc2c(c1)c(=O)c(C(=O)O)c(-c1ccc3c(c1)OCO3)n2C`, the result in assay [1], in assay [2], in assay [3] and in assay [4] was inactive.

As for `O=C(NCc1ccco1)c1ccc(=O)oc1`, the result in assay [1], in assay [2], in assay [3] and in assay [4] was inactive.

On to `CCN(CC)c1ccc(Nc2cc3n(c(=O)n2)CCc2cc(OC)c(OC)cc2-3)cc1`, for which the result in assay [1], in assay [2], in assay [3] and in assay [4] was inactive.

Consider `COc1ccc(-n2cc(-c3ccccc3)c3c(=S)nc[nH]c32)cc1`, for which the activation in assay [1] is 137% (active). In addition, the potentiation in assay [2] was 38% (active); in assay [3], 172% (active). Further, the result in assay [4] was inactive.

With `COc1ccc(C2c3ccc4ccccc4c3Oc3ncn(CCN4CCOCC4)c(=N)c32)cc1` (stereo not given), the result in assay [1], in assay [2], in assay [3] and in assay [4] was inactive.

With `CCOC(=O)C1CCCN(C(=O)C2CCN(S(=O)(=O)c3ccc4ccccc4c3)CC2)C1` (stereo not given), the result in assay [1], in assay [2], in assay [3] and in assay [4] was inactive.

As to `O=C(CN(c1ccc(Cl)cc1)S(=O)(=O)c1ccc(Cl)c([N+](=O)[O-])c1)NCCc1ccc(F)cc1`, the result in assay [1], in assay [2], in assay [3] and in assay [4] was inactive.

Take `NS(=O)(=O)c1ccc(NC(=S)Nc2ccc(OCc3ccccc3)cc2)cc1`: the outcome in assay [1], in assay [2], in assay [3] and in assay [4] was inactive.

Consider `COC(=O)c1sc(-c2ccc(C(C)(C)C)cc2)cc1NC(=O)/C=C/C(=O)O`, for which, in assay [1], the activation is 427% (active). Also, the results for the potentiation in assay [2] and in assay [3] were 130% (active) and 320% (active), respectively. In assay [4], the current potentiation is 20.6% (active).

In the case of `COc1cccc(C(=O)NNC(=O)C(=O)Nc2cccc(Cl)c2C)c1`, the activation in assay [1] was 195% (active). The potentiation in assay [2] was 128% (active); in assay [3], 299% (active). Besides, the outcome in assay [4] was inactive.

`COc1ccc(NC(=O)C(=O)NNC(=O)C(C)Oc2ccc(Cl)cc2Cl)cc1` (stereo not given): in assay [1], the activation was 481% (active). Further, the potentiation was 177% (active) in assay [2] and 492% (active) in assay [3]. Moreover, in assay [4], the outcome was inactive.

As for `CN1C=CC=C/C1=C1\SC(=S)N(Cc2ccccc2)C1=O`, the outcome in assay [1], in assay [2], in assay [3] and in assay [4] was inactive.

As for `O=Cc1ccc2noc(-c3ccc(Cl)cc3)c2c1`, the result in assay [1], in assay [2], in assay [3] and in assay [4] was inactive.

Take `NC(=O)NC(=O)C[n+]1cccc(/C=N/O)c1`: the result in assay [1], in assay [2], in assay [3] and in assay [4] was inactive.

Take `O=C(COC(=O)CNC(=O)c1ccc(Cl)cc1Cl)Nc1cccc(S(=O)(=O)N2CCCC2)c1`: the result in assay [1], in assay [2], in assay [3] and in assay [4] was inactive.

For the compound `CC(C)Cn1c(=O)c(C(=O)N/N=C/c2cccc(F)c2)c(O)c2ccccc21`, the result in assay [1], in assay [2], in assay [3] and in assay [4] was inactive.

Consider `Cc1ccc(Sc2ccc(CN3CCCC3)cc2[N+](=O)[O-])cc1`, for which the result in assay [1], in assay [2], in assay [3] and in assay [4] was inactive.

Take `COc1cc(C2NC(=O)NC(O)(C(F)(F)F)C2C(C)=O)cc(OC)c1OC` (stereo not given): the result in assay [1], in assay [2], in assay [3] and in assay [4] was inactive.

For `CS(=O)(=O)N1CCC(C(=O)Nc2ccc(OCc3ccccc3)cc2)CC1`, the result in assay [1], in assay [2], in assay [3] and in assay [4] was inactive.

For the compound `Cc1c(CN(C)C)c2c(n1C)C(=O)c1ccc(Br)cc1-2`, the activation in assay [1] was 146% (active). In addition, the values for the potentiation in assay [2] and in assay [3] were 53% (active) and 159% (active), respectively. Besides, in assay [4], the result was inactive.

As for `CCOC(=O)C1=NN(C(=O)c2ccc(OC)cc2)C(O)(c2ccc(Cl)cc2)C1` (stereo not given), the activation in assay [1] was 456% (active). The potentiation is 136% (active) in assay [2] and 428% (active) in assay [3]. For the same compound, the outcome in assay [4] was inactive.

With `COc1ccccc1-n1cnc2cc(NCc3ccco3)ccc21`, the outcome in assay [1], in assay [3] and in assay [4] was inactive. For the same compound, the potentiation in assay [2] was 34.5% (active).

Regarding `Cc1ccc(NC2=C(NC(=O)c3ccccc3)C(=O)c3ccccc3C2=O)cc1Cl`, the outcome in assay [1], in assay [2], in assay [3] and in assay [4] was inactive.

Turning to `COc1ccc(-c2csc(NC(=S)NC(=O)c3cccs3)n2)cc1OC`, the outcome in assay [1] and in assay [4] was inactive. Also, the potentiation in assay [2] was 40% (active); in assay [3], 216% (active).

Turning to `O=C(c1ccccc1)N1CCCC(c2ccc(Cl)cc2)=N1`, the outcome in assay [1], in assay [2], in assay [3] and in assay [4] was inactive.

Turning to `O=c1c2cc(Br)ccc2nc(-c2ccc([N+](=O)[O-])cc2)n1O`, the activation in assay [1] is 346% (active). The potentiation in assay [2] is 147% (active); in assay [3] it was 410% (active). In assay [4], the result was inactive.

As to `CN1CCN(C(=O)/C(=C/c2ccccc2)c2ccccc2)CC1`, the outcome in assay [1], in assay [2], in assay [3] and in assay [4] was inactive.

As to `CC(=O)c1c(N2CCOCC2)[nH]c(-c2ccccc2)nc1=S`, the activation in assay [1] was 202% (active). Further, the figures for the potentiation in assay [2] and in assay [3] were 66.5% (active) and 204% (active), respectively. Moreover, the result in assay [4] was inactive.

`COc1ccc2nc(N3C(=O)/C(=C/c4ccccc4)NC3=S)sc2c1`: the activation in assay [1] was 380% (active). In addition, the potentiation in assay [2] was 204% (active); in assay [3], 486% (active). In assay [4], the result was inactive.

As to `O=C1c2cccc3cccc(c23)C(=O)N1c1cccc(O)c1`, the result in assay [1], in assay [2], in assay [3] and in assay [4] was inactive.
